Molecules are shown by their SMILES. Calls of active or inactive are those of the source.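 Rule for the calls, unless noted: active = viability at or under a set limit in both replicates, limit being median viability minus 3 SD (cut at about 48% in these data, passing the limit was not always enough); inconclusive = at or under the limit in just one replicate; inactive = at or above the limit in both replicates.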

Assay [1] can be described thus: HUVEC growth inhibition – cell-based, human, primary screen (AID 575;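 active = viability at or below 30% in both replicate assays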;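 note: 100% = median of untreated cell wells with 0.1% DMSO on each plate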). The conditions noted are these: HUVEC proliferation, CellTiter-Glo luminescence, 72 h; at 10 µM; stronger effect = lower value. A digest of the protocol: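 System: primary human umbilical vein endothelial cells; Quantity: 1250 endothelial cells in each well; Buffer or medium: supplemented EBM, 2% fetal bovine serum; Doses: one dose, 10 µM final, 0.1% DMSO; Incubation: 72 h compound incubation; Technique: ATP-based CellTiter-Glo luminescent read; Evaluation: percent of median DMSO-control luminescence; Controls: vehicle and MePR control wells.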
(Cellular ATP, detected with luciferase, serves as a proxy for viable cell number.)

Assay [2] in a line: growth inhibitors of H69AR lung tumor, primary screen, human, duplicate replicates (AID 580).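 Note: 100% = mean luminescence of untreated wells and 0% = no signal.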 The conditions noted are these: H69AR lung tumor cells viability, ATP luminescence, 72 h; at 10 µM; stronger effect = lower value.
The nature of assay [3]: reversal of MRP1-mediated doxorubicin resistance, pilot screen, H69AR cells, doxorubicin co-treatment (AID 601;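 active = viability loss from added drug above about 55%, and viability with drug at most 40%, in both replicates, limit read from the data, passing the limit was not always enough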). The conditions noted are these: CellTiter-Glo, 72 h, at 10 µM; for differential viability (reversal): stronger effect = higher value.
Assay [4] in a line: 384-well plate pilot, post-Golgi transport modulator project, inhibition of yeast transport mutant growth (AID 636; in the data active = inhibition above about 31%). The conditions noted are these: absorbance 615 nm, about 18 h, stronger effect = higher value.
Assay [5] can be described thus: growth suppression of yeast trafficking mutant, preliminary HTS, modulators of trafficking downstream of Golgi apparatus project, 1536-format plate, OD 615 nm (AID 637; in the data active = inhibition above about 30%). Conditions: yeast transport mutant growth, absorbance 615 nm, 18 h; stronger effect = higher value.
The mark [6] stands for this setting: H69AR cells + 2 uM doxorubicin, measured here: viability with 2 uM doxorubicin, stronger effect = lower value.
The mark [7] stands for this setting: H69AR cells, compound alone cytotoxicity.

For the molecule `COc1ccc(CCNS(=O)(=O)c2ccc(C(=O)NCc3ccco3)cc2)cc1OC`, the viability – broadly, a read-out of living cells in per cent, often relative to untreated cells – in assay [1] was 83.4% (inactive); in assay [2], 80.9% (inactive); in assay [3] (setting [6]), 85.6%; in assay [3] (setting [7]) it was 80.9%. Further, the differential viability (reversal) in assay [3] (H69AR cells + 2 uM doxorubicin) was -4.64% (inactive). Further, the inhibition (usually the change of the read-out against control, counted positive when it falls) in assay [4] was 1.3% (inactive); in assay [5], 10.9% (inactive).
As for `CSc1cccc(NC(=O)CN(C)S(=O)(=O)c2ccccc2)c1`, the viability in assay [1] was 74.9% (inactive); in assay [2], 95.1% (inactive); in assay [3] (setting [6]), 80%; in assay [3] (setting [7]) it was 95.1%. Moreover, the differential viability (reversal) in assay [3] (H69AR cells + 2 uM doxorubicin) is 15.1% (inactive). The inhibition was -4.93% (inactive) in assay [4] and 1.27% (inactive) in assay [5].
On to `COC(=O)c1ccccc1NC(=O)c1noc2c1CC(C(C)(C)C)CC2` (stereo not given), for which the viability in assay [1] was 112% (inactive); in assay [2], 107% (inactive); in assay [3] (setting [6]) it was 92.9%; in assay [3] (setting [7]) it was 107%. In addition, the differential viability (reversal) in assay [3] (H69AR cells + 2 uM doxorubicin) is 14.2% (inactive). Further, the inhibition in assay [4] was -1.17% (inactive); in assay [5], 0.63% (inactive).
Consider `CCN1C(=O)/C(=C/N2CCc3ccccc32)SC1=S`, for which the viability in assay [1] is 98.3% (inactive); in assay [2], 58.5% (inactive); in assay [3] (setting [6]) it was 61.9%; in assay [3] (setting [7]), 58.5%. The differential viability (reversal) in assay [3] (H69AR cells + 2 uM doxorubicin) was -3.35% (inactive). In addition, the values for the inhibition in assay [4] and in assay [5] were -2.63% (inactive) and 0.95% (inactive), respectively.
As to `Nc1nc(CN2CCOCC2)cs1`, the viability in assay [1] was 101% (inactive); in assay [2], 100% (inactive); in assay [3] (setting [6]), 96.1%; in assay [3] (setting [7]), 100%. Moreover, the differential viability (reversal) in assay [3] (H69AR cells + 2 uM doxorubicin) is 3.83% (inactive). Moreover, the inhibition in assay [4] is -1.69% (inactive); in assay [5], 0.95% (inactive).
As for `O=C(c1ccco1)N1CCN(C(=O)c2ccc(Cn3cc(Br)cn3)o2)CC1`, the viability was 91% (inactive) in assay [1], 79.7% (inactive) in assay [2], 92.4% in assay [3] (setting [6]) and 79.7% in assay [3] (setting [7]). Moreover, the differential viability (reversal) in assay [3] (H69AR cells + 2 uM doxorubicin) is -12.7% (inactive). Also, the figures for the inhibition in assay [4] and in assay [5] were -2.11% (inactive) and 2.86% (inactive), respectively.
Consider `CCCCCCNC(=O)c1c(N)n(/N=C/c2ccco2)c2nc3ccccc3nc12`, for which the viability in assay [1] is 53.7% (inactive); in assay [2] it was 78.4% (inactive); in assay [3] (setting [6]) it was 79.4%; in assay [3] (setting [7]) it was 78.4%. Moreover, the differential viability (reversal) in assay [3] (H69AR cells + 2 uM doxorubicin) is -0.96% (inactive). In addition, the inhibition in assay [4] was -4.4% (inactive); in assay [5], -0.16% (inactive).
As for `O=S(=O)(c1ccccc1)N1CCN(C2CCCCCCC2)CC1`, the viability was 100% (inactive) in assay [1], 87.5% (inactive) in assay [2], 94.3% in assay [3] (setting [6]) and 87.5% in assay [3] (setting [7]). In assay [3] (H69AR cells + 2 uM doxorubicin), the differential viability (reversal) is -6.82% (inactive). Besides, the values for the inhibition in assay [4] and in assay [5] were -1.45% (inactive) and 1.9% (inactive), respectively.
Take `COc1cccc(NC(=O)C2CCN(c3ncccn3)CC2)c1`: the viability was 90% (inactive) in assay [1], 94% (inactive) in assay [2], 96.6% in assay [3] (setting [6]) and 94% in assay [3] (setting [7]). Further, the differential viability (reversal) in assay [3] (H69AR cells + 2 uM doxorubicin) is -2.54% (inactive). The inhibition is -6.4% (inactive) in assay [4] and -12.5% (inactive) in assay [5].
As to `CCc1nnc(NC(=O)CSc2nnc(-c3ccoc3C)n2CC(C)C)s1`, the viability in assay [1] was 85.8% (inactive); in assay [2], 106% (inactive); in assay [3] (setting [6]) it was 93.8%; in assay [3] (setting [7]) it was 106%. Also, the differential viability (reversal) in assay [3] (H69AR cells + 2 uM doxorubicin) was 12.6% (inactive). Further, the inhibition in assay [4] is -4.67% (inactive); in assay [5], 11.3% (inactive).
With `CCOc1ncccc1C(=O)Nc1ccc2c(C)cc(=O)oc2c1`, the viability was 84.1% (inactive) in assay [1], 93.5% (inactive) in assay [2], 92.4% in assay [3] (setting [6]) and 93.5% in assay [3] (setting [7]). The differential viability (reversal) in assay [3] (H69AR cells + 2 uM doxorubicin) was 1.12% (inactive). Moreover, the inhibition in assay [4] is -3.77% (inactive); in assay [5], 6.51% (inactive).
`CN(c1cccc(NS(=O)(=O)c2cccs2)c1)S(C)(=O)=O`: the viability in assay [1] was 95.5% (inactive); in assay [2] it was 86.8% (inactive); in assay [3] (setting [6]), 84.7%; in assay [3] (setting [7]), 86.8%. Besides, the differential viability (reversal) in assay [3] (H69AR cells + 2 uM doxorubicin) was 2.12% (inactive). In addition, the inhibition in assay [4] is -0.13% (inactive); in assay [5] it was 18.1% (inactive).
As for `CCc1c(C)nc(N2CCN(Cc3ccccc3)CC2)[nH]c1=O`, the viability in assay [1] was 115% (inactive); in assay [2], 103% (inactive); in assay [3] (setting [6]) it was 84.6%; in assay [3] (setting [7]) it was 103%. For the same molecule, the differential viability (reversal) in assay [3] (H69AR cells + 2 uM doxorubicin) is 18.8% (inactive). The figures for the inhibition in assay [4] and in assay [5] were -0.53% (inactive) and 0.32% (inactive), respectively.
In the case of `COc1ccc(S(=O)(=O)NCc2ccco2)cc1-c1nnc2c3ccccc3c(C)nn12`, the viability in assay [1] was 88.1% (inactive); in assay [2] it was 83.9% (inactive); in assay [3] (setting [6]), 94.2%; in assay [3] (setting [7]), 83.9%. The differential viability (reversal) in assay [3] (H69AR cells + 2 uM doxorubicin) is -10.3% (inactive). In addition, the inhibition in assay [4] was -5.92% (inactive); in assay [5] it was 7.14% (inactive).
In the case of `COc1cccc(-n2c(SCC(=O)OC(C)C)nnc2-c2cccnc2)c1`, the viability was 88.3% (inactive) in assay [1], 97.4% (inactive) in assay [2], 93.2% in assay [3] (setting [6]) and 97.4% in assay [3] (setting [7]). The differential viability (reversal) in assay [3] (H69AR cells + 2 uM doxorubicin) was 4.17% (inactive). For the same molecule, the inhibition in assay [4] is -1.32% (inactive); in assay [5], -3.02% (inactive).
Turning to `CN1CCN(c2nc(-c3ccncc3)nc3ccccc23)CC1`, the viability in assay [1] was 78.3% (inactive); in assay [2] it was 78.3% (inactive); in assay [3] (setting [6]), 28.8%; in assay [3] (setting [7]) it was 78.3%. Moreover, in assay [3] (H69AR cells + 2 uM doxorubicin), the differential viability (reversal) is 49.5% (inactive). The inhibition in assay [4] is -5.47% (inactive); in assay [5], 1.75% (inactive).
In the case of `O=C(c1nc2n(n1)C(c1ccc(Cl)cc1)C=C(c1ccccc1)N2)N1CCOCC1` (stereo not given), the viability was 96.9% (inactive) in assay [1], 91.9% (inactive) in assay [2], 98.8% in assay [3] (setting [6]) and 91.9% in assay [3] (setting [7]). Further, the differential viability (reversal) in assay [3] (H69AR cells + 2 uM doxorubicin) was -6.89% (inactive). Also, the inhibition was -1.18% (inactive) in assay [4] and -1.9% (inactive) in assay [5].
Take `Cc1cc(N2C(=O)C(O)=C(C(=O)c3ccc(C)o3)C2c2cccs2)no1` (stereo not given): the viability was 64.2% (inactive) in assay [1], 79.9% (inactive) in assay [2], 84.5% in assay [3] (setting [6]) and 79.9% in assay [3] (setting [7]). The differential viability (reversal) in assay [3] (H69AR cells + 2 uM doxorubicin) is -4.59% (inactive). The figures for the inhibition in assay [4] and in assay [5] were -2.13% (inactive) and -6.03% (inactive), respectively.
As for `COc1cccc(-c2noc(CCC(=O)NC3CCCCC3)n2)c1`, the viability is 91.5% (inactive) in assay [1], 97.6% (inactive) in assay [2], 97.3% in assay [3] (setting [6]) and 97.6% in assay [3] (setting [7]). For the same molecule, the differential viability (reversal) in assay [3] (H69AR cells + 2 uM doxorubicin) is 0.295% (inactive). The inhibition in assay [4] was -2.63% (inactive); in assay [5], -5.4% (inactive).
`CSc1nc2ccc(S(=O)(=O)N3CCOCC3)cc2s1`: the viability in assay [1] is 101% (inactive); in assay [2], 89.9% (inactive); in assay [3] (setting [6]), 94.4%; in assay [3] (setting [7]) it was 89.9%. For the same molecule, in assay [3] (H69AR cells + 2 uM doxorubicin), the differential viability (reversal) is -4.54% (inactive). The inhibition is -6.53% (inactive) in assay [4] and 2.06% (inactive) in assay [5].

Values taken from PubChem BioAssay.
